Reference: ChEMBL document CHEMBL5120858, “Structure-activity relationship and antitumor activity of 1,4-pyrazine-containing inhibitors of histone acetyltransferases P300/CBP” (Eur J Med Chem, 2022)
Active and inactive are the calls of the source. The rule behind the calls is not given here.

Key:
[1] = target: T1, Histone acetyltransferase p300 (Homo sapiens, UniProt Q09472); assay: Inhibition of human p300 HAT domain (1195 to 1673 residues) using histone H3 peptide and acetyl-coA as substrates preincubated for 10 mins followed by substrate addition and measured after 30 mins by beckman scintillation counting analysis
T1 sequence (Q09472 whole entry, the tested form may be a part): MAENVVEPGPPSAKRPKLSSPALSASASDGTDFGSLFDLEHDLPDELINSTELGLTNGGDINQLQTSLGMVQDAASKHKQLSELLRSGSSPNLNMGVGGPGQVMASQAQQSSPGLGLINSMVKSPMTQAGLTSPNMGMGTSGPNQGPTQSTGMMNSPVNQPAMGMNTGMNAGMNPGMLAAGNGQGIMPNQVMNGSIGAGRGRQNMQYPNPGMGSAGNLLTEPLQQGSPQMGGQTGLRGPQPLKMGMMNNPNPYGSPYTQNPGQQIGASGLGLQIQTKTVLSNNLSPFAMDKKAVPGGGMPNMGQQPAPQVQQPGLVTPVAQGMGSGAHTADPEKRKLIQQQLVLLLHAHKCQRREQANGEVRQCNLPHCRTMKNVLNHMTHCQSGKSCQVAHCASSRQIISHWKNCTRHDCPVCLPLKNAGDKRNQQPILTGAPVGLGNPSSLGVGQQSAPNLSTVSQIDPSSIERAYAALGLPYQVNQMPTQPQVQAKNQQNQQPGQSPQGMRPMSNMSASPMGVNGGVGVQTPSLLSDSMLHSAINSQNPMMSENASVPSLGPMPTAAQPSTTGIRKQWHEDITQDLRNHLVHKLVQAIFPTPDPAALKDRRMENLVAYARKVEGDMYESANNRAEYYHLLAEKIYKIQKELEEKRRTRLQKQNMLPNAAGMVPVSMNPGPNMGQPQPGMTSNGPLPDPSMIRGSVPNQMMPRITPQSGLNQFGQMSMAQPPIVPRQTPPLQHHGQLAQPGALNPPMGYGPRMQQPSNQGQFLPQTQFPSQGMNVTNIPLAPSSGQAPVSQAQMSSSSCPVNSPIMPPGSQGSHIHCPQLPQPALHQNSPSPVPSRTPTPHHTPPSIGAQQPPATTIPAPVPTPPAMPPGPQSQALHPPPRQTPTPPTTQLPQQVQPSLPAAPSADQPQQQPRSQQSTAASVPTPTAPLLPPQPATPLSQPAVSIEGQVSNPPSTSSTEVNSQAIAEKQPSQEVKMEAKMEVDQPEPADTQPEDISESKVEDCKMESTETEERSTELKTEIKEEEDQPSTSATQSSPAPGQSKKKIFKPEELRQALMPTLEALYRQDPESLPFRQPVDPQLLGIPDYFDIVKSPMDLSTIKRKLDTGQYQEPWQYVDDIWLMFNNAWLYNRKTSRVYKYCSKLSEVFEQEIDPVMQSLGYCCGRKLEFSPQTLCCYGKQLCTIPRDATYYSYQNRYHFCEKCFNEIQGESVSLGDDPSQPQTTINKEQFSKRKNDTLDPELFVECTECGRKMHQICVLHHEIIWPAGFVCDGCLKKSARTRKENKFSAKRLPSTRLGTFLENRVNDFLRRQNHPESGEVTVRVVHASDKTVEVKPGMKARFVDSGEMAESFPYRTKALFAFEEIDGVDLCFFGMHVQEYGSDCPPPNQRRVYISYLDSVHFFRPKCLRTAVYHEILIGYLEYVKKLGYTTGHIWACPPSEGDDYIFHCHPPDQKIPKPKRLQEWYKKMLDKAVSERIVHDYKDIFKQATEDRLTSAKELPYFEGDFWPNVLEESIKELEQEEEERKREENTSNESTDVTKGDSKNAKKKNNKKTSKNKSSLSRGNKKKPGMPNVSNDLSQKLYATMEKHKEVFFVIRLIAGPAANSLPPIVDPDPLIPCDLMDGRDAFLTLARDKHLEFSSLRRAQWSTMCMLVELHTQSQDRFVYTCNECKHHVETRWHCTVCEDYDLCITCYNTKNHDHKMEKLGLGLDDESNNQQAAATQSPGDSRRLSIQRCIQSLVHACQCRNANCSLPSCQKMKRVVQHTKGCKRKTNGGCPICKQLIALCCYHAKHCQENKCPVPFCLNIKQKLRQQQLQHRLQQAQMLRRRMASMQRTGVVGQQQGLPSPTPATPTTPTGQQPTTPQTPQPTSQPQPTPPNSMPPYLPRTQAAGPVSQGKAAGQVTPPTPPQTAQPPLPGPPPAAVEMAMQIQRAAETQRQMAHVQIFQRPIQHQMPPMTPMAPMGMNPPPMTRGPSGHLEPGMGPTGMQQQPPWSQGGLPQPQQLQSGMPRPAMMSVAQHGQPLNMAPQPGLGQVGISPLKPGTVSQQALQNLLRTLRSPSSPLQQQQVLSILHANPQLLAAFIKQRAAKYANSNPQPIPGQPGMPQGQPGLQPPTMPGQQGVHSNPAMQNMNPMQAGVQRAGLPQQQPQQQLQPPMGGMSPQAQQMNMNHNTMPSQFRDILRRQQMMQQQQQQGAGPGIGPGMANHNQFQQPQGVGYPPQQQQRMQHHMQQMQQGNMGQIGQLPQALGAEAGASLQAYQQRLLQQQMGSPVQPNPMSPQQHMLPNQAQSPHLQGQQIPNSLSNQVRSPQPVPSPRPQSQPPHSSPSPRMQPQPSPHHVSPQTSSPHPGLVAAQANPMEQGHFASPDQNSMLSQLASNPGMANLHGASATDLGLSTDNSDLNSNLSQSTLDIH
Method in brief: (§1)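 Radiometric HAT assay. Enzyme at 10 nM was preincubated with graded compound for 10 min at 25 °C in 50 mM phosphate pH 7.0 with 0.01% Brij-35. Reaction started with H3 (1-21) peptide (20 μM) plus Ac-CoA (1 μM ³H-Ac-CoA + 19 μM unlabelled) and run 30 min at 25 °C. Stopped with formic acid, spotted on P81 paper, washed with NaHCO₃ and scintillation counted. IC₅₀ from sigmoidal fit, mean of ≥3 experiments.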

[2] = target: T1, Histone acetyltransferase p300; assay: Inhibition of human p300 HAT domain (1195 to 1673 residues) at 10 uM using histone H3 peptide and acetyl-coA as substrates preincubated for 10 mins followed by substrate addition and measured after 30 mins by beckman scintillation counting analysis relative to control; conditions: time 40.0 min
Method in brief: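 Single-concentration screen at 10 μM in the radiometric p300 HAT domain assay: enzyme 10 nM, pH 7.0 phosphate/Brij-35, 10 min preincubation, then H3(1-21) peptide 20 μM plus ³H/unlabelled Ac-CoA (20 μM total), 30 min at 25 °C. Filter-bound ³H-acetylated peptide was counted, and the value is given as % inhibition.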

RPMI-8226 [3] = assay: Antiproliferative activity against human RPMI-8226 cells assessed as reduction in cell growth incubated for 3 to 5 days by CellTiter-Glo luminescent cell viability assay; format: functional, cell-based
LNCaP [4] = assay: Antiproliferative activity against human LNCaP cells assessed as reduction in cell growth incubated for 3 to 5 days by CellTiter-Glo luminescent cell viability assay; format: functional, cell-based
PC-3 [5] = assay: Antiproliferative activity against human PC-3 cells assessed as reduction in cell growth incubated for 3 to 5 days by CellTiter-Glo luminescent cell viability assay; format: functional, cell-based
MOLM-13 [6] = assay: Antiproliferative activity against human MOLM-13 cells assessed as reduction in cell growth incubated for 3 to 5 days by CellTiter-Glo luminescent cell viability assay; format: functional, cell-based
MDA-MB-231 [7] = assay: Antiproliferative activity against human MDA-MB-231 cells assessed as reduction in cell growth incubated for 3 to 5 days by CellTiter-Glo luminescent cell viability assay; format: functional, cell-based
PC-3 [8] = assay: Antiproliferative activity against human PC-3 cells assessed as reduction in cell growth incubated for 5 days by XTT assay; format: functional, cell-based; conditions: PC-3, 120 h
LNCaP [9] = assay: Antiproliferative activity against human LNCaP cells assessed as reduction in cell growth incubated for 5 days by XTT assay; format: functional, cell-based; conditions: 120 h
Method in brief: (§2)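 Solid tumour cells were seeded at 10⁵ per well in DMEM with 10% FBS and penicillin/streptomycin and allowed to attach overnight. They were then exposed to increasing compound concentrations for 5 days. Viability was read by XTT, and EC50 came from dose-response curves.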

RPMI-8226 [10] = assay: Antiproliferative activity against human RPMI-8226 cells assessed as reduction in cell growth incubated for 5 days by XTT assay; format: functional, cell-based; conditions: RPMI-8226, 120 h
Method in brief: (§3)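 Blood cancer cells were plated at 10⁶ per well in RPMI-1640 with 20% FBS and penicillin/streptomycin and grown with increasing compound concentrations at 37 °C, 5% CO₂. Viability was measured by XTT, and EC50 was calculated from dose-response curves.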

[11] = Antiproliferative activity against human MDA-Panc-28 cells assessed as reduction in cell growth incubated for 5 days by XTT assay; format: functional, cell-based; conditions: MDA-Panc-28, 120 h; method in brief: as §2
MDA-MB-231 [12] = assay: Antiproliferative activity against human MDA-MB-231 cells assessed as reduction in cell growth incubated for 5 days by XTT assay; format: functional, cell-based; conditions: MDA-MB-231, 120 h
MV4-11 = assay: Antiproliferative activity against human MV4-11 cells assessed as reduction in cell growth incubated for 5 days by XTT assay; format: functional, cell-based; conditions: MV4-11, 120 h; method in brief: as §3
MOLM-13 [13] = assay: Antiproliferative activity against human MOLM-13 cells assessed as reduction in cell growth incubated for 5 days by XTT assay; format: functional, cell-based; conditions: MOLM-13, 120 h; method in brief: as §3
MCF7 = assay: Antiproliferative activity against human MCF7 cells assessed as reduction in cell growth incubated for 5 days by XTT assay; format: functional, cell-based; conditions: MCF7, 120 h; method in brief: as §2
PANC-1 = assay: Antiproliferative activity against human PANC-1 cells assessed as reduction in cell growth incubated for 5 days by XTT assay; format: functional, cell-based; conditions: PANC-1, 120 h; method in brief: as §2
[14] = target: T1, Histone acetyltransferase p300; assay: Inhibition of biotinylated histone H4 peptide binding to His-tagged human p300 HAT domain (1195 to 1673 residues) assessed as reduction in alpha signal incubated for 1 hr by amplified luminescent proximity homogeneous assay
Method in brief: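 AlphaScreen binding assay in PBS with 0.5% BSA: His6-tagged p300 HAT (125 nM) on nickel chelate acceptor beads and biotinylated H4 peptide (30 nM) on streptavidin donor beads, with a dilution series of compound. After 1 h, signal was read with excitation at 680 nm and emission at 570 nm, and IC50 came from a sigmoidal dose-response fit.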

Kasumi 1 [15] = assay: Inhibition of histone H3 acetylation at lysine 9 residue in human Kasumi 1 cells incubated for 12 hrs by Western blot analysis; format: functional, cell-based; conditions: dose 5-10 µM, DDE = dose-dependent effect
Method in brief: (§4)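 Kasumi-1 cells (10⁶ per well) exposed to a range of compound concentrations for 12 h. Total histones extracted and 2 μg protein resolved by SDS-PAGE, then transferred to PVDF. Blots probed with antibodies to H3K9Ac, H3K18Ac, H3K27Ac and total H3, with anti-rabbit IgG secondary.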

Kasumi 1 [16] = assay: Inhibition of histone H3 acetylation at lysine 27 residue in human Kasumi 1 cells incubated for 12 hrs by Western blot analysis; format: functional, cell-based; conditions: dose 5-10 µM, DDE = dose-dependent effect; method in brief: as §4
Kasumi 1 [17] = assay: Inhibition of histone H3 acetylation at lysine 27 residue in human Kasumi 1 cells at 5 to 10 uM incubated for 12 hrs by Western blot analysis; format: functional, cell-based; conditions: dose 5-10 µM
Method in brief: (§5)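 Kasumi-1 leukemia cells (10⁶ per well) were treated 12 h with a range of compound concentrations. Total histones were extracted, and 2 μg was resolved by SDS-PAGE and transferred to PVDF. Blots were probed for H3K9ac, H3K18ac, H3K27ac and total H3, with anti-rabbit IgG secondary.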

Kasumi 1 [18] = assay: Inhibition of histone H3 acetylation at lysine 18 residue in human Kasumi 1 cells incubated for 12 hrs by Western blot analysis; format: functional, cell-based; conditions: dose 5-10 µM, DDE = dose-dependent effect; method in brief: as §5
Kasumi 1 [19] = assay: Inhibition of histone H3 acetylation at lysine 9 residue in human Kasumi 1 cells at 5 to 10 uM incubated for 12 hrs by Western blot analysis; format: functional, cell-based; conditions: dose 5-10 µM; method in brief: as §5
[20] = target: Histone acetyltransferase KAT6A (Homo sapiens, UniProt Q92794); assay: Inhibition of human Myst3 using histone H3 peptide and acetyl-coA as substrates preincubated for 10 mins followed by substrate addition and measured after 30 mins by beckman scintillation counting analysis; method in brief: as §1
CREB-binding protein = CREB-binding protein (Homo sapiens, UniProt Q92793); assay: Inhibition of human CBP-HAT domain using histone H3 peptide and acetyl-coA as substrates preincubated for 10 mins followed by substrate addition and measured after 30 mins by beckman scintillation counting analysis; method in brief: as §1
[21] = target: Histone acetyltransferase KAT2B (Homo sapiens, UniProt Q92831); assay: Inhibition of human PCAF using histone H3 peptide and acetyl-coA as substrates preincubated for 10 mins followed by substrate addition and measured after 30 mins by beckman scintillation counting analysis; method in brief: as §1
Histone acetyltransferase KAT2B, sequence (Q92831 whole entry): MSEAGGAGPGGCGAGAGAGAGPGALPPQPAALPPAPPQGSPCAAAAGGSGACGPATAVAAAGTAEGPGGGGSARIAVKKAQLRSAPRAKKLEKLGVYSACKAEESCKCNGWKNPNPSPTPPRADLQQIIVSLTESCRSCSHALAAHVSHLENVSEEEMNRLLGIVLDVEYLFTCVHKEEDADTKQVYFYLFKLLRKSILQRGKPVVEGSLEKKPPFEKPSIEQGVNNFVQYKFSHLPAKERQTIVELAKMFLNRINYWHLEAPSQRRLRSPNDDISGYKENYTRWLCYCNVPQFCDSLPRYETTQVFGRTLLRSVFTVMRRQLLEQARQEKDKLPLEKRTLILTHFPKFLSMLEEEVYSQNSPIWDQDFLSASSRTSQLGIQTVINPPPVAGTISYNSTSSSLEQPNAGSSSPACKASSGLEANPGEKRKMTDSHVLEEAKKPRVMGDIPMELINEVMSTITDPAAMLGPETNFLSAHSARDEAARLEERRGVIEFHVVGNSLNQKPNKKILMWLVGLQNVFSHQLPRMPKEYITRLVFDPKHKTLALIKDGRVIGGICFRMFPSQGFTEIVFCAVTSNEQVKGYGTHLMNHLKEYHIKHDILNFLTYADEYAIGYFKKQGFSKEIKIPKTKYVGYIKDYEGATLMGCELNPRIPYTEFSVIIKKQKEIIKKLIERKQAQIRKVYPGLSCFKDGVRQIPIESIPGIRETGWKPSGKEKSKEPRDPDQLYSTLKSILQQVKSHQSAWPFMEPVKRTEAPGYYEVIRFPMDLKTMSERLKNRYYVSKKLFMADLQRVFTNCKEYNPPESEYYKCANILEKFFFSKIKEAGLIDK

Brc1cccc(-c2ncc(OCC3CCNCC3)nc2-c2cccc(Br)c2)c1
IC50 [1]: 9.9 µM

NCCOc1cnc(-c2ccc(Br)cc2)c(-c2ccc(Br)cc2)n1
inhibition [2]: 5.4% | IC50 [1]: > 10 µM

CN(C)Cc1ccc(-c2ncc(OCC3CCNCC3)nc2-c2ccc(CN(C)C)cc2)cc1
IC50 [1]: > 10 µM

CNCCCCOc1cnc(-c2ccc(Br)cc2)c(-c2ccc(Br)cc2)n1
IC50 [1]: > 10 µM

N#Cc1ccc(-c2ncc(OCC3CCNCC3)nc2-c2ccc(Br)cc2)cc1
inhibition [2]: 0% | IC50 [1]: > 10 µM

CN(C)CCCOc1cnc(-c2ccc(Br)cc2)c(-c2ccc(Br)cc2)n1
inhibition [2]: 4.8% | IC50 [1]: > 10 µM

CCc1ccc(-c2ncc(OCC3CCNCC3)nc2-c2ccc(CC)cc2)cc1
inhibition [2]: 55% | IC50 [1]: 10 µM

FC(F)(F)c1ccc(-c2ncc(OCC3CCNCC3)nc2-c2ccc(C(F)(F)F)cc2)cc1
inhibition [2]: 34% | IC50 [1]: > 10 µM

Nc1ccc(-c2ccc(-c3ncc(OCC4CCNCC4)nc3-c3ccc(-c4ccc(N)cc4)cc3)cc2)cc1
IC50 [1]: 2.3 µM

Fc1cc(-c2ncc(OCC3CCNCC3)nc2-c2ccc(Br)c(F)c2)ccc1Br
IC50 [1]: 11.8 µM

N#Cc1ccc(-c2nc(OCC3CCNCC3)cnc2-c2ccc(Br)cc2)cc1
inhibition [2]: 21% | IC50 [1]: > 10 µM

NCCCCOc1cnc(-c2ccc(Br)cc2)c(-c2ccc(Br)cc2)n1
IC50 [1]: > 10 µM

Ic1ccc(-c2ncc(OCC3CCNCC3)nc2-c2ccc(I)cc2)cc1
IC50 [1]: 7.8 µM

CNC(=O)Nc1ccc2c(c1)CC[C@@]21OC(=O)N(CC(=O)N(Cc2ccc(F)cc2)[C@@H](C)C(F)(F)F)C1=O (single isomer, unassigned) [A-485]
EC50 (RPMI-8226 [3]): 0.16 µM | EC50 (LNCaP [4]): 0.26 µM | EC50 (PC-3 [5]): 2.1 µM | EC50 (MOLM-13 [6]): 0.35 µM | EC50 (MDA-MB-231 [7]): > 10 µM

Clc1ccc(-c2ncc(OCC3CCNCC3)nc2-c2ccc(Cl)cc2)cc1
IC50 [1]: > 10 µM

COc1ccc(-c2ncc(OCC3CCNCC3)nc2-c2ccc(OC)cc2)cc1
inhibition [2]: 38% | IC50 [1]: > 10 µM

N#Cc1ccc(-c2ncc(OCC3CCNCC3)nc2-c2ccc(C#N)cc2)cc1
inhibition [2]: 0% | IC50 [1]: > 10 µM

c1cc(-c2ccc(-c3ncc(OCC4CCNCC4)nc3-c3ccc(-c4ccncc4)cc3)cc2)ccn1
inhibition [2]: 39% | IC50 [1]: > 10 µM

NCCCOc1cnc(-c2ccc(Br)cc2)c(-c2ccc(Br)cc2)n1
EC50 (PC-3 [8]): > 20 µM | EC50 (LNCaP [9]): > 20 µM | IC50 [1]: > 10 µM | EC50 (RPMI-8226 [10]): > 20 µM | EC50 [11]: > 20 µM | EC50 (MDA-MB-231 [12]): > 20 µM | EC50 (MV4-11): > 20 µM | EC50 (MOLM-13 [13]): > 20 µM | EC50 (MCF7): > 20 µM | EC50 (PANC-1): > 20 µM

Brc1ccc(-c2ncc(OCC3CCNCC3)nc2-c2ccc(Br)cc2)cc1
inhibition [2]: 72.5% | IC50 [1]: 5.7 µM | IC50 [14]: 27 µM

CC(=O)NCCOc1cnc(-c2ccc(Br)cc2)c(-c2ccc(Br)cc2)n1
inhibition [2]: 0% | IC50 [1]: > 10 µM

Brc1ccc(-c2ncc(OCC3CCNC3)nc2-c2ccc(Br)cc2)cc1 (stereo unspecified)
IC50 [1]: > 10 µM

O=C(O)c1cnc(-c2ccc(Br)cc2)c(-c2ccc(Br)cc2)n1
inhibition [2]: 30% | IC50 [1]: > 10 µM

NCc1ccc(-c2ncc(OCC3CCNCC3)nc2-c2ccc(CN)cc2)cc1
inhibition (Kasumi 1 [15]): Dde | IC50 [1]: 2.8 µM | inhibition (Kasumi 1 [16]): Dde

OCc1ccc(-c2ncc(OCC3CCNCC3)nc2-c2ccc(CO)cc2)cc1
inhibition [2]: 48.2% | IC50 [1]: 10 µM

Brc1ccc(-c2ncc(OCC3CCNCC3)nc2-c2ccc(Br)c(Br)c2)cc1Br
inhibition [2]: 50%

c1ccc(-c2cc(OCC3CCNCC3)cnc2-c2ccccc2)cc1
IC50 [1]: 46.3 µM

CNCCOc1cnc(-c2ccc(Br)cc2)c(-c2ccc(Br)cc2)n1
inhibition [2]: 19.6% | IC50 [1]: > 10 µM

Cc1ccc(-c2ncc(OCC3CCNCC3)cc2-c2ccc(CO)cc2)cc1
IC50 [1]: 62.6 µM

c1cc(-c2ccc(-c3ncc(OCC4CCNCC4)nc3-c3ccc(-c4ccoc4)cc3)cc2)co1
inhibition (Kasumi 1 [17]): Active | inhibition (Kasumi 1 [18]): Dde | inhibition (Kasumi 1 [19]): Active | IC50 [1]: 1.4 µM | EC50 (RPMI-8226 [10]): 6.4 µM | IC50 [14]: 7.2 µM | EC50 [11]: 4.3 µM | EC50 (MV4-11): 8.7 µM | EC50 (MOLM-13 [13]): 3.6 µM | EC50 (MCF7): 5.3 µM | IC50 [20]: > 100 µM | EC50 (PANC-1): 1.2 µM | IC50 (CREB-binding protein): 2.2 µM | IC50 [21]: > 100 µM

CC(C)(C)c1ccc(-c2ncc(OCC3CCNCC3)nc2-c2ccc(C(C)(C)C)cc2)cc1
IC50 [1]: 17.6 µM

c1ccc(-c2ccc(-c3ncc(OCC4CCNCC4)nc3-c3ccc(-c4ccccn4)cc3)cc2)nc1
inhibition [2]: 37% | IC50 [1]: > 10 µM
